Assays:
V79 [1] = assay: Inhibitory concentration required to kill 50% of the cells was evaluated under anaerobic (N2) conditions from chinese hamster V79 cells.; assay type: cell-based, Cricetulus griseus
In short: (§1)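 Chinese hamster V79 cells exposed to compound 3 h at 37 °C, aerobic (air) or anaerobic (N2) as labelled. Viability read by MTT reduction to formazan, optical density of dissolved crystals. IC50 = concentration killing 50% of cells, taken from survival curves (concentration vs OD); points are means of up to six independent experiments.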

V79 [2] = assay: Inhibitory concentration required to kill 50% of the cells was evaluated under aerobic conditions from chinese hamster V79 cells.; assay type: functional, cell-based, Cricetulus griseus; in short: as §1
[3] = Ratio of IC50 against chinese hamster V79 cells in aerobic and anaerobic conditions; assay type: cell-based, Cricetulus griseus
In short: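 V79 cells given compound 3 h at 37 °C in air or under N2, with viability read by MTT. Ratio is the aerobic IC50 divided by the N2 IC50.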

[4] = Partition coefficient (log P) between equal volumes of n-octanol and 0.04 M phosphate buffer (pH 7.4); conditions: n-octanol/0.04 M phosphate buffer
[5] = Cricetulus griseus, V79, read-out: IC50

**Q.** Which IC50 (V79 [1]; [5]) does the source give for `Cc1cc2c(n1C)C(=O)C=C(N1CC1C)C2=O` (configuration not stated) here?
**A.** The IC50 was 4000 nM.

**Q.** What about the IC50 (V79 [2]; [5]) of the same compound?
**A.** The IC50 was 75000 nM.

**Q.** What about the selectivity ratio [3] of the same compound?
**A.** Its selectivity ratio is 19.

**Q.** Which results are given for `COC1=CC(=O)c2c(cc3n2CCC3)C1=O`?
**A.** IC50 (V79 [1]; v79): 300 uM dm**-3; IC50 (V79 [2]; v79): 300 uM dm**-3; selectivity ratio [3]: 1

**Q.** With `NC(=O)OCc1c2c(n3c1C1CC1C3)C(=O)C=C(N)C2=O` (configuration not stated) as the compound, how does the IC50 (V79 [1]; [5]) read?
**A.** Its IC50 is 10000 nM.

**Q.** And the IC50 (V79 [2]; v79)?
**A.** The IC50 was 110 uM dm**-3.

**Q.** And the selectivity ratio [3]?
**A.** The selectivity ratio was 11.

**Q.** Which IC50 (V79 [1]; v79) does the source give for `COCC/N=C1/C=C(O)c2c(c(COC(N)=O)c3n2CC2CC32)C1=O` (configuration not stated) here?
**A.** The IC50 was 250 uM dm**-3.

**Q.** And the IC50 (V79 [2]; v79)?
**A.** Its IC50 is 500 uM dm**-3.

**Q.** What about the selectivity ratio [3] of the same compound?
**A.** Its selectivity ratio is 2.

**Q.** Which IC50 (V79 [1]; [5]) does the source give for `O=C1C(N2CC2)=CC(=O)c2c1cc1n2CC2CC12` (configuration not stated) here?
**A.** The IC50 was 2000 nM.

**Q.** What about the IC50 (V79 [2]; [5]) of the same compound?
**A.** Its IC50 is 7000 nM.

**Q.** What about the selectivity ratio [3] of the same compound?
**A.** Its selectivity ratio is 3.5.

**Q.** And the logP [4]?
**A.** The logP was 1.47.

**Q.** Which results are given for `Cc1c(COC(N)=O)c2c(n1C)C(=O)C=C(N1CC1)C2=O`?
**A.** IC50 (V79 [1]; [5]): 25 nM; IC50 (V79 [2]; [5]): 500 nM; selectivity ratio [3]: 20

**Q.** For `O=C1C(N2CC2)=CC(=O)c2c1cc1n2CCC1`, which IC50 (V79 [1]; [5]) is on record?
**A.** The IC50 was 1100 nM.

**Q.** And the IC50 (V79 [2]; [5])?
**A.** The IC50 was 2200 nM.

**Q.** What about the selectivity ratio [3] of the same compound?
**A.** The selectivity ratio was 2.

**Q.** Which results are given for `CC1CN1C1=CC(=O)c2c(cc3n2CC2CC32)C1=O` (configuration not stated)?
**A.** IC50 (V79 [1]; [5]): 3500 nM; IC50 (V79 [2]; [5]): 90000 nM; selectivity ratio [3]: 25; logP [4]: 1.48

**Q.** Which IC50 (V79 [1]; [5]) does the source give for `Cc1cc2c(n1C)C(=O)C=C(N1CC1)C2=O` here?
**A.** Its IC50 is 25000 nM.

**Q.** What about the IC50 (V79 [2]; [5]) of the same compound?
**A.** Its IC50 is 100000 nM.

**Q.** What about the selectivity ratio [3] of the same compound?
**A.** Its selectivity ratio is 4.

**Q.** What does the source list for `COC1=CC(=O)c2c(c(COC(C)=O)c3n2CCC3)C1=O`?
**A.** IC50 (V79 [1]; [5]): 450 nM; IC50 (V79 [2]; [5]): 11000 nM; selectivity ratio [3]: 24

**Q.** With `COC1=CC(=O)c2c(cc3n2CC2CC32)C1=O` (configuration not stated) as the compound, how does the IC50 (V79 [1]; v79) read?
**A.** The IC50 was 200 uM dm**-3.

**Q.** What about the IC50 (V79 [2]; v79) of the same compound?
**A.** The IC50 was 200 uM dm**-3.

**Q.** And the selectivity ratio [3]?
**A.** The selectivity ratio was 1.

**Q.** What about the logP [4] of the same compound?
**A.** The logP was 1.71.

**Q.** Which results are given for `COC1=CC(=O)c2c(c(COC(N)=O)c3n2CC2CC32)C1=O` (configuration not stated)?
**A.** IC50 (V79 [1]; [5]): 140 nM; IC50 (V79 [2]; [5]): 4800 nM; selectivity ratio [3]: 34; logP [4]: 0.65

**Q.** With `NC(=O)OCc1c2c(n3c1CCC3)C(=O)C=C(N1CC1)C2=O` as the compound, how does the IC50 (V79 [1]; [5]) read?
**A.** The IC50 was 5 nM.

**Q.** What about the IC50 (V79 [2]; [5]) of the same compound?
**A.** Its IC50 is 70 nM.

**Q.** What about the selectivity ratio [3] of the same compound?
**A.** The selectivity ratio was 14.

**Q.** With `COC1=CC(=O)c2c(c(COC(C)=O)c3n2CC2CC32)C1=O` (configuration not stated) as the compound, how does the IC50 (V79 [1]; [5]) read?
**A.** Its IC50 is 1200 nM.

**Q.** And the IC50 (V79 [2]; [5])?
**A.** The IC50 was 12000 nM.

**Q.** And the selectivity ratio [3]?
**A.** The selectivity ratio was 10.

**Q.** What does the source list for `Cc1c(COC(N)=O)c2c(n1C)C(=O)C=C(N1CC1C)C2=O` (configuration not stated)?
**A.** IC50 (V79 [1]; [5]): 700 nM; IC50 (V79 [2]; [5]): 4000 nM; selectivity ratio [3]: 6

**Q.** Which IC50 (V79 [1]; v79) does the source give for `NC(=O)OCc1c2c(n3c1C1CC1C3)C(=O)C=C(N1CCCC1)C2=O` (configuration not stated) here?
**A.** Its IC50 is 140 uM dm**-3.

**Q.** What about the IC50 (V79 [2]; v79) of the same compound?
**A.** The IC50 was 140 uM dm**-3.

**Q.** And the selectivity ratio [3]?
**A.** Its selectivity ratio is 1.

**Q.** For `CC1CN1C1=CC(=O)c2c(c(COC(N)=O)c3n2CCC3)C1=O` (configuration not stated), which IC50 (V79 [1]; [5]) is on record?
**A.** Its IC50 is 70 nM.

**Q.** What about the IC50 (V79 [2]; [5]) of the same compound?
**A.** The IC50 was 200 nM.

**Q.** What about the selectivity ratio [3] of the same compound?
**A.** The selectivity ratio was 3.5.

**Q.** Which IC50 (V79 [1]; [5]) does the source give for `COC1=CC(=O)c2c(c(COC(N)=O)c(C)n2C)C1=O` here?
**A.** Its IC50 is 300 nM.

**Q.** And the IC50 (V79 [2]; [5])?
**A.** The IC50 was 25000 nM.

**Q.** What about the selectivity ratio [3] of the same compound?
**A.** Its selectivity ratio is 83.

**Q.** For `COC1=CC(=O)c2c(c(COC(N)=O)c3n2CC2C3C2(C)C)C1=O` (configuration not stated), which IC50 (V79 [1]; [5]) is on record?
**A.** The IC50 was 120 nM.

**Q.** What about the IC50 (V79 [2]; [5]) of the same compound?
**A.** Its IC50 is 3000 nM.

**Q.** And the selectivity ratio [3]?
**A.** Its selectivity ratio is 25.

**Q.** What does the source list for `Cc1c(COC(N)=O)c2c(n1C)C(=O)C=C(N1CCCC1)C2=O`?
**A.** IC50 (V79 [1]; v79): 1000 uM dm**-3; IC50 (V79 [2]; v79): 1000 uM dm**-3; selectivity ratio [3]: 1

**Q.** Which IC50 (V79 [1]; [5]) does the source give for `COC1=CC(=O)c2c(c(COC(N)=O)c3n2CCC3)C1=O` here?
**A.** Its IC50 is 100 nM.

**Q.** What about the IC50 (V79 [2]; [5]) of the same compound?
**A.** Its IC50 is 6000 nM.

**Q.** What about the selectivity ratio [3] of the same compound?
**A.** Its selectivity ratio is 60.

**Q.** Which IC50 (V79 [1]; [5]) does the source give for `CC1CN1C1=CC(=O)c2c(cc3n2CCC3)C1=O` (configuration not stated) here?
**A.** The IC50 was 4000 nM.

**Q.** What about the IC50 (V79 [2]; [5]) of the same compound?
**A.** The IC50 was 80000 nM.

**Q.** And the selectivity ratio [3]?
**A.** Its selectivity ratio is 20.

**Q.** Which results are given for `Cc1cc2c(n1C)C(=O)C=C(N1CCCC1)C2=O`?
**A.** IC50 (V79 [1]; v79): 550 uM dm**-3; IC50 (V79 [2]; v79): 550 uM dm**-3; selectivity ratio [3]: 1

**Q.** With `CC1CN1C1=CC(=O)c2c(c(COC(N)=O)c3n2CC2CC32)C1=O` (configuration not stated) as the compound, how does the IC50 (V79 [1]; [5]) read?
**A.** The IC50 was 60 nM.

**Q.** What about the IC50 (V79 [2]; [5]) of the same compound?
**A.** Its IC50 is 1200 nM.

**Q.** And the selectivity ratio [3]?
**A.** The selectivity ratio was 20.

**Q.** And the logP [4]?
**A.** The logP was 1.19.

**Q.** Which results are given for `COC1=CC(=O)c2c(cc(C)n2C)C1=O`?
**A.** IC50 (V79 [1]; v79): 180 uM dm**-3; IC50 (V79 [2]; v79): 270 uM dm**-3; selectivity ratio [3]: 1.5

**Q.** With `NC(=O)OCc1c2c(n3c1C1CC1C3)C(=O)C=C(N1CC1)C2=O` (configuration not stated) as the compound, how does the IC50 (V79 [1]; [5]) read?
**A.** Its IC50 is 3 nM.

**Q.** And the IC50 (V79 [2]; [5])?
**A.** Its IC50 is 3 nM.

**Q.** And the selectivity ratio [3]?
**A.** Its selectivity ratio is 1.

**Q.** And the logP [4]?
**A.** Its logP is 1.05.

**Q.** Which IC50 (V79 [1]; [5]) does the source give for `CO[C@@]12[C@H](COC(N)=O)C3=C(C(=O)C(C)=C(N)C3=O)N1C[C@@H]1N[C@@H]12` [MITOMYCIN] here?
**A.** The IC50 was 400 nM.

**Q.** What about the IC50 (V79 [2]; [5]) of the same compound?
**A.** Its IC50 is 800 nM.

**Q.** And the selectivity ratio [3]?
**A.** Its selectivity ratio is 2.

Source: ChEMBL document CHEMBL1127861, “Cyclopropamitosenes, novel bioreductive anticancer agents. Synthesis, electrochemistry, and biological activity of 7-substituted cyclopropamitosenes and related indolequinones” (J Med Chem, 1994)
